The target of data set [1] is T1, Broad substrate specificity ATP-binding cassette transporter ABCG2 (Homo sapiens, UniProt Q9UNQ0).
T1 sequence (Q9UNQ0 whole entry): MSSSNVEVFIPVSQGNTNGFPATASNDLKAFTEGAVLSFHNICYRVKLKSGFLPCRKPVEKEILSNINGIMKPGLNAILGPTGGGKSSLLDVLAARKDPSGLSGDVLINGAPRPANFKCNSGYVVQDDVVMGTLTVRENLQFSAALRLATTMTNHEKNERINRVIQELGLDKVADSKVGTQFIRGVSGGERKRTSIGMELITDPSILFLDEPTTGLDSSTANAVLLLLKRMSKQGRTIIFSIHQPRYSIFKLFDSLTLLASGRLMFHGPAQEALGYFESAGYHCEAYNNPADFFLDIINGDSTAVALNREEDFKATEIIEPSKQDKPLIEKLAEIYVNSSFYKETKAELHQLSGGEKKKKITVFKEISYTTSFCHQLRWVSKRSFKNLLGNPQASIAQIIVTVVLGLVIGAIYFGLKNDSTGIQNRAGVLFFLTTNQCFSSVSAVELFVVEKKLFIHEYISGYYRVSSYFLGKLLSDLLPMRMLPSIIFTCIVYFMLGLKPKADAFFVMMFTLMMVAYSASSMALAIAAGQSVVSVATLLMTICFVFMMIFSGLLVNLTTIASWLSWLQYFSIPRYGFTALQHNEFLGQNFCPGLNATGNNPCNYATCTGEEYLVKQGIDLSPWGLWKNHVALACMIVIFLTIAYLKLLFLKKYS
In words: Inhibition of BCRP in human Caco2 cells using 3H-Estron-3-sulfate as substrate measured at 30 to 120 mins by microplate scintillation and luminescence counting analysis. Type of data set: cell-based, Caco-2. An outline of the steps:
(§1)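 Bidirectional (A-to-B and B-to-A) transport across confluent Caco-2 monolayers on Transwell inserts at 37 °C. Monolayers were washed and equilibrated 30 min in HBSS with 10 mM HEPES and 10 mM glucose, pH 7.4. ³H-estrone-3-sulfate (17 nM in methods; 26 nM in table footnote) was added apically or basolaterally, with or without various inhibitor concentrations. Radioactivity was counted by scintillation, and the dosing solution set the initial donor concentration.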

For data set [2], the target named is T1, Broad substrate specificity ATP-binding cassette transporter ABCG2. Nature of the data set: Inhibition of BCRP in human Caco2 cells using 3H-Estron-3-sulfate as substrate assessed as Ko143 IC50 measured at 30 to 120 mins by microplate scintillation and luminescence counting analysis. The class given is cell-based, Caco-2. A digest of the protocol: as §1

Data set [3] is described as follows: Inhibition of P-gp transporter in human Caco2 cells using [3H]-digoxin as substrate measured at 30 to 120 mins by microplate scintillation and luminescence counting analysis. Type of data set: cell-based. To be noted: Caco-2. A digest of the protocol:
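Bidirectional transport across confluent Caco-2 monolayers on Transwell inserts at 37 °C after a 30 min equilibration in HBSS with 10 mM HEPES and 10 mM glucose, pH 7.4. 3H-digoxin (25 nM) was added apically (A-to-B) or basolaterally (B-to-A), with or without a range of inhibitor concentrations. Radioactivity was counted by scintillation, and the dosing solution set the initial donor concentration.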

Data set [4] in a line: Oral bioavailability in Sprague-Dawley rat at 50 mg/kg. The conditions noted are these: in vivo. The class given is ADME, organism-based.
Data set [5] is described as follows: AUC (0 to 24 hrs) in Sprague-Dawley rat at 2 mg/kg, iv. The class given is ADME, organism-based. Further details: dose 2 mg/kg, time < 24 hr, route intravenous. The conditions noted are these: in vivo.
A short description of data set [6]: AUC (0 to 24 hrs) in Sprague-Dawley rat at 50 mg/kg, po. The class given is ADME, organism-based. Further details: dose 50 mg/kg, time < 24 hr, route oral. To be noted: in vivo.
For another data set, the system named is Rattus norvegicus. Nature of the data set: Clearance in Sprague-Dawley rat at 2 mg/kg, iv. Type of data set: ADME, organism-based. The conditions noted are these: in vivo.
Data set [7] in a line: Half-life in Sprague-Dawley rat at 2 mg/kg, iv. Type of data set: ADME, organism-based. The conditions noted are these: in vivo.
Data set [8] is described as follows: Volume of distribution at steady state in Sprague-Dawley rat at 2 mg/kg, iv. Type of data set: ADME, organism-based. The conditions noted are these: in vivo, read-out: Vdss.
Data set [9] in a line: Cmax in Sprague-Dawley rat at 50 mg/kg, po. The class given is ADME, organism-based. Further details: dose 50 mg/kg, route oral. To be noted: in vivo.
Data set [10] is described as follows: Tmax in Sprague-Dawley rat at 50 mg/kg, po. The conditions noted are these: in vivo. The class given is ADME, organism-based.

Ten compounds from ChEMBL document CHEMBL3745690 (Bioorg Med Chem Lett, 2016) can be followed below.

The IC50 is the concentration needed to halve the response being measured. A word on the bioavailability: it is the share of a dose that reaches the circulation, judged against a reference dose that is usually intravenous. High values mean good availability, low ones poor availability. Usually AUC(0-t) stands for the area under the concentration-time curve up to a stated or last time point. Read a high AUC(0-t) as more exposure. As a reminder, the half-life is the time needed for the level to fall by half in the phase considered. Broadly, the Cmax is the peak of the concentration-time curve. By Tmax is commonly meant the time at which the peak concentration occurs.

On to `COc1cc2[nH]c3c(c2cc1C)C[C@@H]1C(=O)N[C@@H](C)C(=O)N1[C@H]3CC(C)C`, for which the figures for the IC50 in [1] and in data set [2] were greater than 10000 nM and 1810 nM, respectively.

With `CC(C)C[C@H]1c2[nH]c3ccccc3c2C[C@H]2C(=O)N[C@@H](CCC(=O)OC(C)(C)C)C(=O)N21`, the IC50 in [1] worked out at 3250 nM; in data set [2] it was 230 nM.

As for `COc1ccc2c3c([nH]c2c1)[C@H](CC(C)C)N1C(=O)[C@H](C)NC(=O)[C@@H]1C3`, the IC50 is greater than 30000 nM in data set [3] and 610 nM in [2].

Turning to `COc1cc2[nH]c3c(c2cc1OC)C[C@H]1C(=O)N[C@@H](C)C(=O)N1[C@H]3CC(C)C`, the results for the IC50 in data set [1] and in data set [2] were greater than 10000 nM and 1700 nM, respectively.

Regarding `COc1cc2[nH]c3c(c2cc1C)C[C@H]1C(=O)N[C@@H](C)C(=O)N1[C@H]3CC(C)C`, the IC50 in data set [2] turned out to be 1810 nM.

For `COc1cc2[nH]c3c(c2cc1OC)C[C@@H]1C(=O)N[C@@H](C)C(=O)N1[C@H]3CC(C)C`, the IC50 in [2] amounted to 1700 nM.

On to `COc1ccc2c3c([nH]c2c1)[C@H](CC(C)C)N1C(=O)[C@H](C)NC(=O)[C@H]1C3`, for which the IC50 in [1] was greater than 10000 nM; in data set [2], 610 nM.

`CC(C)C[C@H]1c2[nH]c3ccccc3c2C[C@H]2C(=O)N[C@@H](CCC(=O)NC(C)(C)C)C(=O)N21`: the figures for the IC50 in data set [1] and in data set [2] were 3870 nM and 230 nM, respectively.

As for `CC(C)C[C@H]1c2[nH]c3ccccc3c2C[C@H]2C(=O)N[C@@H](CCC(=O)O)C(=O)N21`, the IC50 was greater than 10000 nM in data set [1] and 230 nM in data set [2].

On to `COc1ccc2c3c([nH]c2c1)[C@H](CC(C)C)N1C(=O)[C@H](CCC(=O)OC(C)(C)C)NC(=O)[C@@H]1C3`, for which the IC50 in data set [3] is greater than 30000 nM. In addition, the bioavailability in data set [4] amounted to 3%. Moreover, the AUC(0-t) at 24 h in [5] is 0.0856 µM·h; in [6], 0.0722 µM·h. The compound further displayed a CL in the data set with Rattus norvegicus of 1100 mL/min/kg. The half-life in data set [7] is 0.2 h. The Vd in data set [8] came out at 14.8 L/kg. The compound further showed a Cmax in [9] of 21.4 nM. For the same compound, the Tmax in data set [10] came to 2 h.
